Assay results as given in ChEMBL document CHEMBL4477213, “Discovery and Optimization of Quinazolinone-pyrrolopyrrolones as Potent and Orally Bioavailable Pan-Pim Kinase Inhibitors” (J Med Chem, 2016).
Converted amounts (≈) assume the structure as drawn.

How the values were obtained:
[1] = target: Serine/threonine-protein kinase pim-2 (Homo sapiens, UniProt Q9P1W9); assay: Inhibition of full length recombinant Pim-2 (unknown origin) assessed as reduction in phosphorylation of biotinylated-BAD peptide at Serine 112 residue preincubated for 30 mins followed by substrate addition for 1 hr by HTRF assay
[2] = Intrinsic clearance in rat liver microsomes at 1 uM after 30 mins in presence of NADPH; type: ADME, Microsome; settings: read-out: CLH
[3] = Intrinsic clearance in human liver microsomes at 1 uM after 30 mins in presence of NADPH; type: ADME, Microsome; settings: read-out: CLH
[4] = Clearance in rat at 2 mg/kg, iv; type: ADME, organism-based; settings: in vivo
[5] = Volume of distribution at steady state in rat at 2 mg/kg, iv or 5 mg/kg, po; type: ADME, organism-based; settings: in vivo, read-out: Vdss
[6] = Half life in rat at 2 mg/kg, iv or 5 mg/kg, po; type: ADME, organism-based; settings: in vivo
[7] = Oral bioavailability in rat at 5 mg/kg; type: ADME, organism-based; settings: in vivo
[8] = target: Serine/threonine-protein kinase pim-1 (Homo sapiens, UniProt P11309)
[9] = target: Serine/threonine-protein kinase PIM (Homo sapiens, UniProt P11309+Q9P1W9+Q86V86); settings: kms-12-bm
[10] = Drug level in rat liver microsomes treated with 2-(3-(tert-butylamino)-6-fluoro-2-methylquinoxalin-5-yl)-6,7-dihydro-1H-pyrrolo[3,2-c]pyridin-4(5H)-one; type: ADME, Microsome
How it was run: (§1)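 Parent compound at 1 µM was incubated with liver microsomes (rat or dog, 0.25 mg/mL) in 66.7 mM potassium phosphate, pH 7.4, with 1 mM NADPH at 37 °C for 30 min.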

[11] = Intrinsic clearance in dog liver microsomes at 1 uM after 30 mins in presence of NADPH; type: ADME, Canis lupus familiaris, Microsome; settings: read-out: CLH; how it was run: as §1
[12] = Clearance in dog at 0.3 mg/kg, iv; type: ADME, organism-based, Canis lupus familiaris; settings: in vivo
[13] = Volume of distribution at steady state in dog at 0.3 mg/kg, iv; type: ADME, organism-based, Canis lupus familiaris; settings: in vivo; for Vd: read-out: Vdss
[14] = Half life in dog at 0.3 mg/kg, iv; type: ADME, organism-based, Canis lupus familiaris; settings: in vivo
[15] = Fraction unbound in rat plasma at 5 uM by rapid equilibrium dialysis; type: ADME, cell-free
[16] = Fraction unbound in dog plasma by rapid equilibrium dialysis; type: ADME, cell-free, Canis lupus familiaris
[17] = Unbound clearance in iv dosed dog; type: ADME, organism-based, Canis lupus familiaris; settings: in vivo
How it was run: (§2)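 Unbound plasma fraction (fu) measured by rapid equilibrium dialysis in rat or dog plasma; unbound clearance CLu calculated from IV clearance and fu.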

[18] = Intrinsic clearance in rat hepatocytes assessed per 10^6 cells; type: ADME, cell-based, Hepatocyte; settings: read-out: CLH
[19] = Intrinsic clearance in dog hepatocytes assessed per 10^6 cells; type: ADME, cell-based, Canis lupus familiaris, Hepatocyte; settings: read-out: CLH
[20] = Unbound clearance in iv dosed rat; type: ADME, organism-based; settings: in vivo; how it was run: as §2
KMS-12-BM = assay: Antitumor activity against human KMS-12-BM cells xenografted in SCID-bg mouse assessed as tumor growth inhibition at 50 mg/kg, po qd measured twice per week; type: functional; settings: read-out: TGI
[21] = Drug metabolism in rat liver microsomes assessed as hydroxylation of t-butyl group measured as 2-(6-fluoro-3-(1-hydroxy-2-methylpropan-2-ylamino)-2-methylquinoxalin-5-yl)-6,7-dihydro-1H-pyrrolo[3,2-c]pyridin-4(5H)-one formation; type: ADME, Microsome
[22] = Drug metabolism in dog liver microsomes assessed as dehydrogenation of 6,7-dihydro-1H-pyrrolo[3,2-c]pyridin-4(5H)-one measured as 2-(3-(tert-butylamino)-6-fluoro-2-methylquinoxalin-5-yl)-1H-pyrrolo[3,2-c]pyridin-4(5H)-one formation; type: ADME, Canis lupus familiaris, Microsome
[23] = Aqueous solubility of the compound in FaSIF at pH 6.8 after 1 hr by LC/MS analysis
Homo sapiens = organism: Homo sapiens; assay: Ratio of IC50 for pan Pim in human KMS-12-BM cells to IC50 for full length recombinant Pim-2 (unknown origin); type: cell-based
How it was run: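 Enzyme step: full-length recombinant human Pim-2 phosphorylating a BAD peptide at Ser112. The shift is the ratio of the cellular potency to the enzymatic potency.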

[24] = Aqueous solubility of the compound in PBS at pH 7.4 after 1 hr by LC/MS analysis; type: physicochemical
How it was run: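 The compound was dried down from DMSO and taken up in 1x PBS (pH 7.4) or FaSIF (pH 6.8). Samples were shaken 1 h, equilibrated at RT for 72 h, then centrifuged.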

[25] = Drug metabolism in dog hepatocytes assessed as hydroxylation on the quinoxaline bicycle; type: ADME, cell-based, Canis lupus familiaris, Hepatocyte
[26] = Apparent permeability in pig LLC-PK1 cells; type: ADME, cell-based, Sus scrofa
[27] = Drug level in dog liver microsomes treated with 2-(3-(tert-butylamino)-6-fluoro-2-methylquinoxalin-5-yl)-6,7-dihydro-1H-pyrrolo[3,2-c]pyridin-4(5H)-one; type: ADME, Canis lupus familiaris, Microsome; how it was run: as §1

Serine/threonine-protein kinase pim-1, sequence (P11309 whole entry): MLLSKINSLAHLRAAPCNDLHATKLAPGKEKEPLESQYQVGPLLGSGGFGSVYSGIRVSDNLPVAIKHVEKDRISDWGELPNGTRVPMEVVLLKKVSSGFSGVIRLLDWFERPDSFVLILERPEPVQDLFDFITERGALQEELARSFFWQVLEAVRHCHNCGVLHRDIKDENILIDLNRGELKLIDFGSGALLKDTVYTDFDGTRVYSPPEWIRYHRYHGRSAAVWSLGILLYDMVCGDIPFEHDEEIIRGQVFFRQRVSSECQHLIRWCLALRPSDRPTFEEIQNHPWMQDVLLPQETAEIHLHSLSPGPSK
Serine/threonine-protein kinase pim-2, sequence (Q9P1W9 whole entry): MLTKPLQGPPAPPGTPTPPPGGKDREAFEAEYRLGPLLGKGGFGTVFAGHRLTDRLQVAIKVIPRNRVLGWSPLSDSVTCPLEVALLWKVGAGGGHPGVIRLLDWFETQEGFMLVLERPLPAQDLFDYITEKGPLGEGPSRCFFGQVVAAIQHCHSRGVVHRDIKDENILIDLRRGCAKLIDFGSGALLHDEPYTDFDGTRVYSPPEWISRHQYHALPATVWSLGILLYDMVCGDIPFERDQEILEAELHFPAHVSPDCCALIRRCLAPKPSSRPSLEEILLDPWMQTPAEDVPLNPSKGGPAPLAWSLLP

Row | IC50 [1] [nM] | microsomal CLint at 1 µM [2] [µL/min/mg] | microsomal CLint at 1 µM [3] [µL/min/mg] | clearance [4] [mL/min/kg] | Vd [5] [L/kg] | half-life [6] [h] | bioavailability [7] [%] | IC50 [8] [nM] | IC50 [9] [nM] | solubility at 1 h [23] [µM] | SMILES | other results
1 | 0.5 | 52 | 35 | 10 | 1.3 | 4.5 | 100 | 0.4 | 78 | – | Cc1nc2cccc(-c3cc4c([nH]3)C3(CC3)NC4=O)c2nc1NC(C)(C)C | –
2 | 0.3 | – | – | – | – | – | – | 0.9 | 143 | – | Cc1nc2ccc(F)c(-c3cc4c([nH]3)CCNC4=O)c2nc1NC(C)(C)CO | Drug metabolism [10]: Metabolite_Detected
3 | 0.3 | 189 | 66 | 6.67 | 1 | 3.5 | 37 | 0.3 | 23 | – | Cc1nc2ccc(F)c(-c3cc4c([nH]3)CCNC4=O)c2nc1NC(C)(C)C | microsomal CLint at 1 µM [11]: 203 µL/min/mg; CL [12]: 56.7 mL/min/kg; Vdss [13]: 8.7 L/kg; t1/2 [14]: 0.6 h; fraction unbound at 5 µM [15]: 0.017; fraction unbound [16]: 0.06; CL free [17]: 943 mL/min/kg; hepatocyte CLint [18]: 39 µL/min/1e6 cells; hepatocyte CLint [19]: 32 µL/min/1e6 cells; CL free [20]: 392 mL/min/kg; inhibition in vivo at 50 mg/kg (KMS-12-BM): 78%; Drug metabolism [21]: Metabolite_Detected; Drug metabolism [22]: Metabolite_Detected
4 | 6.8 | 326 | 102 | – | – | – | – | 6.4 | 2870 | – | Cc1nc2cccc(-c3cc4c(s3)CNC4=O)c2nc1NC(C)(C)C | –
5 | – | – | – | – | – | – | – | – | – | 295 (≈ 106 µg/mL) | Cc1nc2cccc3c2nc1N[C@H](C)/C=C\C[C@H]1CNC(=O)c2cc-3[nH]c21 | –
6 | – | 169 | 67 | – | – | – | – | – | – | – | Cc1nc2cccc(-c3cc4c([nH]3)CCCNC4=O)c2nc1NC(C)(C)C | –
7 | 5.2 | – | – | – | – | – | – | 6.5 | 1142 | – | C[C@H]1NC(=O)c2cc(-c3cccc4c3N=C(NC(C)(C)C)N(C)S4(=O)=O)[nH]c21 | –
8 | 4.9 | – | – | – | – | – | – | 7.3 | 5960 | 9 (≈ 3.28 µg/mL) | C[C@H]1NC(=O)c2cc(-c3cccc4c(=O)n(C)c(CC(C)(C)C)nc34)[nH]c21 | Ratio IC50 (Homo sapiens): > 1000
9 | – | 143 | 111 | – | – | – | – | – | – | – | Cc1nc2cccc(-c3[nH]c4c(c3Cl)C(=O)N[C@@H]4C)c2nc1NC(C)(C)C | –
10 | 2.5 | 373 | 104 | – | – | – | – | 2.5 | 1380 | – | Cc1nc2cccc(-c3cc4c(s3)C(=O)NC4)c2nc1NC(C)(C)C | –
11 | 0.9 | – | – | – | – | – | – | 0.7 | 127 | 134 (≈ 51.1 µg/mL) | C[C@H]1NC(=O)c2cc(-c3cccc4c(=O)n(C)c(NC(C)(C)CO)nc34)[nH]c21 | solubility at 1 h [24]: 101 µM (≈ 38.5 µg/mL)
12 | – | 50 | 37 | 8.33 | 1.3 | 3 | 62 | – | – | 245 (≈ 85.6 µg/mL) | Cc1nc2cccc(-c3cc4c([nH]3)[C@@H](C)NC4=O)c2nc1NC(C)(C)C | solubility at 1 h [24]: 99 µM (≈ 34.6 µg/mL); microsomal CLint at 1 µM [11]: 88 µL/min/mg; clearance [12]: 26.7 mL/min/kg; Vd [13]: 1.7 L/kg; half-life [14]: 0.6 h; Drug metabolism [25]: Metabolite_Detected
13 | 2.1 | – | – | – | – | – | – | 3.1 | > 2000 | – | Cc1c(NC(C)(C)C)nc2c(-c3cc4c([nH]3)[C@@H](C)NC4=O)cccn2c1=O | –
14 | – | 52 | 35 | 8.33 | 1.6 | 2.9 | 54 | – | – | – | Cc1nc2ccc(F)c(-c3cc4c([nH]3)[C@@H](C)NC4=O)c2nc1NC(C)(C)C | microsomal CLint at 1 µM [11]: 105 µL/min/mg; clearance [12]: 25 mL/min/kg; Vd [13]: 1.7 L/kg; half-life [14]: 1.1 h
15 | 0.6 | 86 | 70 | 11.7 | 4.2 | 4.7 | 6 | 0.8 | 110 | – | Cc1nc2cccc(-c3cc4c([nH]3)CCNC4=O)c2nc1NC(C)(C)C | –
16 | – | – | – | – | 1.9 | – | 5 | – | – | 344 (≈ 125 µg/mL) | C[C@H]1NC(=O)c2cc(-c3cccc4c(=O)n(C)c(NC5(C)CC5)nc34)[nH]c21 | solubility at 1 h [24]: 56 µM (≈ 20.4 µg/mL); Papp [26]: 29 ×10⁻⁶ cm/s
17 | 6.1 | 205 | 85 | – | – | – | – | 6.6 | 4560 | – | Cc1nc2cccc(-c3cc4n(c3)CCNC4=O)c2nc1NC(C)(C)C | –
18 | 0.1 | – | – | – | – | – | – | 0.2 | 148 | – | Cc1nc2ccc(F)c(-c3cc4c(=O)[nH]ccc4[nH]3)c2nc1NC(C)(C)C | Drug metabolism [27]: Metabolite_Detected
19 | 1 | – | – | – | – | – | – | 1.5 | 167 | 122 (≈ 46.3 µg/mL) | C[C@H]1NC(=O)c2cc(-c3cccc4c(=O)n(C)c(N(C)C(C)(C)C)nc34)[nH]c21 | solubility at 1 h [24]: 61 µM (≈ 23.1 µg/mL)
20 | 117 | 45 | < 14 | – | – | – | – | 44 | 5760 | – | Cc1nc2cccc(-c3cc4c([nH]3)C3(CCOCC3)NC4=O)c2nc1NC(C)(C)C | –
21 | – | 130 | 89 | – | – | – | – | – | – | – | Cc1nc2cccc(-c3cc4c([nH]3)[C@H](C)NC4=O)c2nc1NC(C)(C)C | –
22 | – | 16 | < 14 | 6.67 | 1.4 | 4.3 | 10 | – | – | 23 (≈ 8.82 µg/mL) | C[C@H]1NC(=O)c2cc(-c3c(F)ccc4c(=O)n(C)c(NC(C)(C)C)nc34)[nH]c21 | solubility at 1 h [24]: 14 µM (≈ 5.37 µg/mL); Papp [26]: 16 ×10⁻⁶ cm/s; fraction unbound at 5 µM [15]: 0.062
23 | 0.6 | – | – | – | – | – | – | 0.9 | 88 | 35 (≈ 13.7 µg/mL) | C[C@H]1NC(=O)c2cc(-c3cccc4c(=O)n(C)c(N5CCCC5(C)C)nc34)[nH]c21 | solubility at 1 h [24]: 20 µM (≈ 7.83 µg/mL)
24 | 7.4 | – | – | – | – | – | – | 4.5 | 1642 | – | C[C@H]1NC(=O)c2cc(-c3nccc4c(=O)n(C)c(NC(C)(C)C)nc34)[nH]c21 | –
25 | 0.3 | < 14 | < 14 | 23.3 | 21.2 | 17.5 | < 1 | 0.6 | 22 | – | Cc1nc2cccc(-c3cc4c([nH]3)[C@@H](CCN)NC4=O)c2nc1NC(C)(C)C | –

Row | SMILES | IC50 [1] [nM] | microsomal CLint at 1 µM [2] [µL/min/mg] | microsomal CLint at 1 µM [3] [µL/min/mg] | clearance [4] [mL/min/kg] | Vd [5] [L/kg] | half-life [6] [h] | bioavailability [7] [%] | IC50 [8] [nM] | IC50 [9] [nM] | solubility at 1 h [23] [µM] | other results
26 | Cc1nc2cccc(-c3cc4c([nH]3)CNC4=O)c2nc1NC(C)(C)C | 0.9 | 96 | 45 | 26.7 | 2.3 | 1.7 | 36 | – | 44 | – | –
